In ChEMBL document CHEMBL1158096, “Cytotoxic triterpenoids from the leaves of Microtropis fokienensis” (J Nat Prod, 2006):
≈ marks a conversion by molar mass, not a printed value. Calls of active or inactive are those of the source. No cut-off for these calls is given here.

How the values were obtained:
MCF7 = experiment: Cytotoxicity against human MCF7 cells after 3 days by MTT method; type: functional, cell-based
Procedure, shortened: (§1)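 Freshly trypsinized cells seeded at 5000-10 000 per well; compounds added from DMSO stocks. After 3 days in culture, attached cells incubated with MTT ([…], 1 h), solubilized in DMSO, absorbance read at 550 nm. IC50 = concentration reducing cell growth by 50%. Mean of two to three separate experiments, each in triplicate.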

MDA-MB-231 = experiment: Cytotoxicity against human MDA-MB-231 cells after 3 days by MTT method; type: functional, cell-based; procedure, shortened: as §1
Hep 3B2 = experiment: (§2) Cytotoxicity against human Hep3B cells after 3 days by MTT method; type: functional, cell-based; procedure, shortened: as §1
HepG2 = experiment: (§3) Cytotoxicity against human Hep G2 cells after 3 days by MTT method; type: functional, cell-based; procedure, shortened: as §1
A549 = experiment: Cytotoxicity against human A549 cells after 3 days by MTT method; type: functional, cell-based; procedure, shortened: as §1
[1] = as §2; type: functional, cell-based, Hep 3B2; conditions: 72 h; procedure, shortened: as §1
[2] = as §3; type: functional, cell-based; conditions: HepG2, 72 h; procedure, shortened: as §1

Compound | Activity (MCF7) | Activity (MDA-MB-231) | Activity (Hep 3B2) | Activity (HepG2) | Activity (A549) | IC50 [1] | IC50 [2]
CC1(C)CC[C@@]23CC[C@]4(C)[C@@](C=C[C@@H]5[C@@]6(C)CC[C@H](O)C(C)(C)[C@@H]6CC[C@]54C)(OC2)[C@@H]3C1 | inactive | inactive | inactive | inactive | inactive |  | 
COC(=O)/C=C/c1ccc(O)cc1 | inactive | inactive | inactive | inactive | inactive |  | 
C[C@H]1[C@H](C)CC[C@@]23CC[C@@]4(C)[C@]5(C)CC[C@@H]6[C@](C)(CC[C@H](O)[C@@]6(C)CO)[C@H]5CC(=O)[C@]4(OC2)[C@H]13 [MICROFOKIENOXANE C] | inactive | inactive |  |  | inactive | 4.5 µg/mL (≈ 9.52 µM) | 3.8 µg/mL (≈ 8.04 µM)
C[C@H]1[C@H](C)CC[C@]2(CO)CC[C@]3(C)C(=CC[C@@H]4[C@@]5(C)CC[C@H](O)C(C)(C)[C@@H]5CC[C@]43C)[C@H]12 | inactive | inactive | inactive | inactive | inactive |  | 
C=C(CO)[C@@H]1CC[C@]2(CO)CC[C@]3(C)[C@H](CC[C@@H]4[C@@]5(C)CC[C@H](O)C(C)(C)[C@@H]5CC[C@]43C)[C@@H]12 | inactive | inactive | inactive | inactive | inactive |  | 
C[C@H]1[C@H](C)CC[C@@]23CC[C@]4(C)[C@@](C=C[C@@H]5[C@@]6(C)CC[C@H](O)C(C)(C)[C@@H]6CC[C@]54C)(OC2)[C@H]13 | inactive | inactive | inactive | inactive | inactive |  | 
CO[C@@H]1C=C2[C@@H]3[C@@H](C)[C@H](C)CC[C@]3(CO)CC[C@@]2(C)[C@]2(C)CC[C@H]3C(C)(C)[C@@H](O)CC[C@]3(C)[C@@H]12 | inactive | inactive | inactive |  | inactive |  | 4.6 µg/mL (≈ 9.73 µM)
Oc1cc(O)c2c(c1)O[C@H](c1ccc(O)c(O)c1)[C@H](O)C2 | inactive | inactive | inactive | inactive | inactive |  | 
CC1(C)C(=O)CC[C@]2(C)[C@H]3C=C[C@]45OC[C@@]6(CC[C@](C)(CO)C[C@H]64)CC[C@@]5(C)[C@]3(C)CC[C@@H]12 | inactive | inactive | inactive | inactive | inactive |  | 
C[C@H]1[C@H](C)CC[C@@]23CC[C@]4(C)[C@@](C=C[C@@H]5[C@@]6(C)CC[C@H](O)[C@@](C)(CO)[C@@H]6CC[C@]54C)(OC2)[C@H]13 | inactive | inactive | inactive | inactive | inactive |  | 
C=C(CO)[C@@H]1CC[C@]2(C)CC[C@]3(C)[C@H](CC[C@@H]4[C@@]5(C)CC[C@H](O)C(C)(C)[C@@H]5CC[C@]43C)[C@@H]12 | inactive | inactive | inactive | inactive | inactive |  | 
C[C@H]1[C@H](C)CC[C@]23CO[C@@]4(C=C[C@@H]5[C@@]6(C)CC[C@H](O)C(C)(C)[C@@H]6CC[C@@]5(C)[C@]4(C)C[C@@H]2O)[C@H]13 | inactive | inactive | inactive | inactive | inactive |  | 
CO[C@@H]1C=C2[C@@H]3[C@@H](C)[C@H](C)CC[C@]3(C)CC[C@@]2(C)[C@]2(C)CC[C@H]3C(C)(C)[C@@H](O)CC[C@]3(C)[C@@H]12 | inactive | inactive | inactive | inactive | inactive |  | 
O=c1c(O)c(-c2ccc(O)cc2)oc2cc(O)cc(O)c12 | inactive | inactive | inactive | inactive | inactive |  | 
